# Source: PubChem (several laboratories)
# beta cell repl: inducers of MIN6 beta-cell proliferation, primary screen, ATP luminescence, uHTS; 330,000 tested, 0.29% active; proliferation, % at 10 µM; MIN6 cells proliferation, ATPlite luminescence, 48 h; cells starved in 0.2% serum; 100% = growth in 10% serum;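 active means compounds whose signal lies at least 3.5 SD above the mean of all wells on their plate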;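 further: 0% = DMSO-treated cells in low-serum medium and 100% = 10% serum control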
# T cell modulator: modulators of CD8 T cell-vesicle binding, primary screen, mouse 2C CD8+ T cells, flow cytometry | 330,000 tested, 0.068% active | 2C CD8+ T cell-vesicle binding; active compounds read low | response (vesicle binding), % at 7 µM;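 active means response, share of CD8 T cells binding vesicles, and their 90th percentile fluorescence all below set limits, cut at about 80% in these data, passing the limit was not always enough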;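 further: values below 100% mean blocked vesicle binding to the CD8+ T cells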
#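 Assay system: 2C TCR transgenic mouse naive CD8+ T cells, MACS-purified | Read-out: CD8+ gate FL2 mean fluorescence as % of same-row positive control | Signal: High-throughput flow cytometry with anti-B7-1 and anti-CD8 staining | Timing: Binding step 1.5 h, 37 °C, antibody labelling 20 min, ice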
# proKLK7 act: proKLK7 zymogen activators, primary screen, biochemical, fluorescence intensity; 370,000 tested, 0.9% active; AID 652039, 2013; purified proKLK7, EDANS-DABCYL substrate fluorescence; 100% is mature enzyme control, 0% vehicle; activation, % at 7 µM;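 active means activation above the mean of all tested compounds plus 3 SD, computed per campaign excluding outliers beyond control limits, cut at about 13% in these data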
# Target sequence (P49862 whole entry, looked up): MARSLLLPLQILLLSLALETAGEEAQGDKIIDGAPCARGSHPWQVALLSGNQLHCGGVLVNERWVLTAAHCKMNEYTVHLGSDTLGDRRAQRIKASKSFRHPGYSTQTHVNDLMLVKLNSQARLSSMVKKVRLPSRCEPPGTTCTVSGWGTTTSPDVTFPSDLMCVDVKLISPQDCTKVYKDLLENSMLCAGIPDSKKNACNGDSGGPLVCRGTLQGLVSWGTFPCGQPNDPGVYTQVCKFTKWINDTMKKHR
# Rce1 inhib: yeast Rce1p protease inhibitors, primary screen, biochemical, fluorescence, cell-free homogeneous; CAAX prenyl protease 2 (Saccharomyces cerevisiae (strain ATCC 204508 / S288c)), Q03530; yeast membranes, quenched prenylated peptide cleavage fluorescence; calls only; 290,000 tested, 0.27% active; AID 2563, 2010;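 active means fall in fluorescence gain of 50% or more versus controls, with final raw signal at or below 3038400; inconclusive means same 50% fall but final raw signal above 3038400; inactive means fall in fluorescence gain under 50%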;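 further: plate controls were neutral control wells for no effect and wells lacking membranes for full effect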
# Target sequence (Q03530 whole entry, looked up): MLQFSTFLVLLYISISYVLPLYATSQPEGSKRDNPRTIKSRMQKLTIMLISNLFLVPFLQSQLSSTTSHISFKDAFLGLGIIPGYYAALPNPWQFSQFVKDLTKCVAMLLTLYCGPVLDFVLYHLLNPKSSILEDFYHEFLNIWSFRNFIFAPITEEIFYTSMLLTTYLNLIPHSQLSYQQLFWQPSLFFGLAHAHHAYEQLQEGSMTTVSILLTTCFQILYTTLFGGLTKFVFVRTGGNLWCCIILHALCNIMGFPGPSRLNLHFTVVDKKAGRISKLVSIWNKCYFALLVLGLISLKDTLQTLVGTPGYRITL
# V-ATPase pH: regulators of yeast V-ATPase proton pumping, primary screen, pHLuorin cytosolic pH fluorescence; response, % at 10 µM; S. cerevisiae; 350,000 tested, 0.37% active; in the data active means response mostly above about 7.3%, no sharp cut-off; inactive means mostly below about 5.4%; further: actives read high
# CR mimetic SO: reduction of superoxide in aged yeast, primary screen, HTS; S. cerevisiae aged cells, superoxide DHE fluorescence; active compounds read low; superoxide response (% of plate mean), % at 10 µM; 330,000 tested, 0.18% active; AID 2690, 2010;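 active means superoxide response under a set limit, about three screen SD below normal, cut at about 65% in these data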;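 further: yeast aged for seven days with compound at 30 °C before DHE staining; 100% = average MFI of all compound-treated wells on the plate with controls excluded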
# proKLK7 act conf: proKLK7 zymogen activators, confirmation, biochemical, fluorescence intensity, triplicate; shares compounds with proKLK7 act; purified proKLK7, EDANS-DABCYL substrate fluorescence; scaled: vehicle 0, mature enzyme 100; activation, % at 7 µM; 3,200 tested, 68% active; AID 686949, 2013;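 active means activation, as change over the incubation, above the mean of all tested compounds plus 3 SD, cut at about 13% in these data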
# EDANS interfere: EDANS-DABCYL substrate optical interference, artefact control for kallikrein-7 zymogen activator project, biochemical, fluorescence intensity, high throughput; shares compounds with proKLK7 act; no enzyme, 4 h; solvent 0%, active enzyme control 100%; activation, % at 7 µM; 3,200 tested, 80% active; AID 686952, 2013;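 active means activation above the all-compound mean plus 3 SD, ignoring values outside control-based bounds, cut at about 4.8% in these data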;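 further: value is the 4 h activation minus the activation read at time zero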
# EDANS interf: optically interferes with EDANS-DABCYL fluorescence, kallikrein-7 activator counter-screen; 250 tested, 20% active; EC50, µM; EDANS-DABCYL peptide fluorescence interference, no enzyme; shares compounds with proKLK7 act;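 active means compounds that raise the fluorescence signal in this interference counterscreen, with EC50 at or below 10 µM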;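 further: intact quenched peptide substrate alone read at 355 nm excitation and 520 nm emission; signal is fluorescence gain from T0 to T4 after four hours at room temperature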
# * = called active by the depositor; i = inactive; ? = inconclusive; . = not tested or not shown; + = active, no number. Hits are enriched below; roughly 1.9% of the tested compounds scored in any of these assays.
SMILES,beta cell repl,T cell modulator,proKLK7 act,Rce1 inhib,V-ATPase pH,CR mimetic SO,proKLK7 act conf,EDANS interfere,others
Cc1ccc(-c2cn3cccnc3n2)cc1NC(=O)c1ccc(Br)o1,0.1,152.0,21.8*,i,-1.8,105.5,17.2*,4.9*,EDANS interf=>69.5
c1cc2c3c(cccc3c1)C(N1CCCCCC1)=N2,-3.0,443.8,51.8*,i,2.1,112.2,7.2,9.4*,
COc1cc2c(cc1OC)C(=O)CC(C)S2 (stereo unspecified),-2.5,284.9,13.8*,i,-3.9,109.9,31.9*,26.2*,
COc1cc(-c2nc3ccc(N4CCN(C)CC4)cc3[nH]2)cc(OC)c1OC,-2.7,220.4,81.1*,?,-3.4,95.6,64.0*,70.4*,
NC(=O)c1cccnc1Oc1ccc(Cl)cc1,-1.5,812.1,0.7,i,-2.5,104.8,.,.,
Cc1cc(C)c2sc(N(CCCN(C)C)C(=O)c3ccc(S(=O)(=O)N(C)Cc4ccccc4)cc3)nc2c1,-7.0,609.1,-0.6,i,0.9,108.4,.,.,
CCOc1cccc(CN2CCCC(C(=O)c3cc(Cl)ccc3OC)C2)c1O (stereo unspecified),-2.3,198.6,0.1,i,4.2,102.9,.,.,
COc1ccc2c(c1)cc1n2CCN=C1NCCO,0.6,166.9,16.9*,i,-1.7,107.9,19.9*,26.8*,
COc1cc2c(cc1OC)/C(=C/C(=O)N1CCOCC1)NC(C)(C)C2,-0.8,339.7,60.0*,i,.,100.0,9.7,13.1*,
COC(=O)c1cc(-c2ccc(C(C)=O)cc2)c(=O)n2c1CCC2,.,.,39.4*,.,.,.,71.9*,71.2*,
COc1ccccc1-c1c(C)oc2c(CN3CCCC(C)C3)c(O)ccc2c1=O (stereo unspecified),-1.5,.,44.6*,i,-1.0,.,71.5*,68.9*,
Fc1ccc(-c2nc3cnccn3c2NC2CCCC2)cc1,-1.2,804.8,57.9*,i,-0.8,111.8,63.1*,3.7,EDANS interf=>69.5
CNc1c(NC(=O)COc2ccc(Cl)cc2)c(=O)oc2ccccc12,1.7,392.4,0.2,i,6.3,96.7,.,.,
O=C(C1CCCN1S(=O)(=O)c1ccccc1[N+](=O)[O-])N1CCc2ccccc2C1 (stereo unspecified),.,.,-0.3,.,.,.,.,.,
CCOC(=O)c1c(C)[nH]c(C(=O)COC(=O)/C=C/c2ccc(OC(F)F)cc2)c1C,0.0,247.2,0.7,i,4.4,100.3,.,.,
O=C(NC1CC1)c1ccc(-c2cnc3cccnn23)cc1,.,.,76.6*,.,.,.,82.5*,78.7*,
Cc1ccc(-n2c(SCC(=O)Nc3ccc4c(c3)OCCO4)nnc2-c2cccnc2)cc1,.,.,-0.1,.,.,.,.,.,
COc1ccccc1-c1coc2c(CN3CCCCC3C)c(O)ccc2c1=O (stereo unspecified),-3.4,139.0,52.5*,i,1.3,97.7,65.9*,64.2*,
N#CCC[C@@H]1CC[C@]2(CCCN(Cc3ccc(Cl)cc3)C2)O1,.,.,0.2,.,.,.,.,.,
O=C(NC1CCSc2ccccc21)c1cccc(Cl)c1 (stereo unspecified),-0.4,474.6,-0.7,i,-0.8,91.4,.,.,
Cc1cccc(N(CC(=O)Nc2ccccc2F)S(C)(=O)=O)c1,0.4,137.0,0.2,i,-4.2,94.1,.,.,
N#Cc1ccc(-c2nc3cc(Cl)ccc3c(=O)n2O)cc1,-3.6,421.9,-0.5,i,-4.6,90.5,.,.,
Cc1cc2[nH]c(=O)c(=O)[nH]c2cc1S(=O)(=O)NCc1ccccc1,1.4,254.2,22.6*,i,0.9,75.8,3.7,6.0*,
O=C(/C=C/c1ccc(F)cc1)Nc1ccc2[nH]c(=O)[nH]c2c1,0.8,354.4,34.6*,i,-1.2,93.9,100.6*,92.9*,
CC(C(=O)Nc1ccc2c(c1)OCCO2)c1ccc([N+](=O)[O-])cc1 (stereo unspecified),0.9,220.0,0.6,i,-0.1,96.4,.,.,
SMILES,beta cell repl,T cell modulator,proKLK7 act,Rce1 inhib,V-ATPase pH,CR mimetic SO,proKLK7 act conf,EDANS interfere,others
C[C@]12c3[nH]c4ccc(Cl)cc4c3CCN1C(=O)[C@@H](CC(=O)NCCc1ccccn1)C[C@@H]2C(=O)N1CCOCC1,.,.,0.3,.,-0.3,97.1,.,.,
CCn1c(=N)c(C(=O)NC)cc2c(=O)n3cccc(C)c3nc21,.,.,75.6*,?,-52.9,.,67.3*,72.9*,
Cc1cnnc2c1-c1nonc1CC2,-2.1,330.4,0.3,i,1.0,102.1,.,.,
Cc1ccc2nc(-c3ccc(C#N)cc3)c(Cc3cccc(F)c3)n2c1,.,.,-28.2,.,.,.,.,.,
CCCCc1cc(=O)oc2c3c(cc(OCC(=O)N4CCC[C@H]4C(=O)O)c12)OC(C)(C)CC3,3.1,274.2,52.6*,i,-1.6,111.0,57.0*,62.4*,
CC1(C)CC(=O)C2=C(C1)N(CCN1CCOCC1)C1=C(C(=O)CC(C)(C)C1)C2c1ccc(Cl)cc1,-2.6,236.6,-4.8,i,3.6,95.9,.,.,
O=C(Cc1ccc([N+](=O)[O-])cc1)NCc1ccccc1Cl,-0.4,656.0,40.1*,i,1.7,113.9,-0.7,-1.2,
COc1ccc(-c2ccc3nnc(SCC(=O)NCC4CCCO4)n3n2)cc1 (stereo unspecified),-2.0,414.9,22.0*,i,-1.8,109.6,31.2*,17.8*,EDANS interf=>69.5
N#C/C(=C\c1c(N2CCC(C(N)=O)CC2)nc2ccccn2c1=O)C(=O)NC1CCCCC1,-1.8,301.0,0.2,i,3.4,88.5,.,.,
COC(=O)[C@]1(Cc2ccccc2)N[C@H](CN(C)C(=O)Nc2ccc(C)cc2)[C@@H]2C(=O)N(C)C(=O)[C@@H]21,-1.9,410.1,0.5,.,-3.8,72.1,.,.,
CC1CCc2c(sc(/N=C/N(C)C)c2C#N)C1 (stereo unspecified),0.1,242.0,0.3,i,7.8,94.6,.,.,
CC(C)OC(=O)CC(=O)CSc1nc2c(cc1C#N)CCCCC2,-5.5,967.7,24.4*,i,0.9,103.2,79.8*,81.1*,
Cc1ccc(CNc2ncnc3c2cnn3-c2ccccc2)cc1,-1.5,413.8,-0.7,i,-4.5,94.1,.,.,
